Experimental data published in ChEMBL document CHEMBL1145100, “Structure-activity relationship of imidazo[1,2-a]pyridines as ligands for detecting beta-amyloid plaques in the brain” (J Med Chem, 2003).
pKi: −log10 of the molar value.

Biological target: Amyloid-beta precursor protein (Homo sapiens, UniProt P05067)
Assay: Inhibition constant against [125I]-7 (TZDM) binding to Amyloid beta 1-40 aggregates
Method in brief: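 Abeta40 peptide aggregated at 0.5 mg/mL in pH 7.4 buffer (10 mM sodium phosphate, 1 mM EDTA), 37 °C for 36-42 h with shaking. Competition in 1 mL of 40% EtOH: fibrils 10-50 nM final, radiotracer 0.05 nM, inhibitors 10^-5 to 10^-10 M. Nonspecific binding with 2 µM thioflavin-T. Incubated 3 h at room temperature, then GF/B filtration with 10% ethanol washes and gamma counting. Ki from nonlinear regression.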

Amyloid-beta precursor protein, sequence (P05067 whole entry): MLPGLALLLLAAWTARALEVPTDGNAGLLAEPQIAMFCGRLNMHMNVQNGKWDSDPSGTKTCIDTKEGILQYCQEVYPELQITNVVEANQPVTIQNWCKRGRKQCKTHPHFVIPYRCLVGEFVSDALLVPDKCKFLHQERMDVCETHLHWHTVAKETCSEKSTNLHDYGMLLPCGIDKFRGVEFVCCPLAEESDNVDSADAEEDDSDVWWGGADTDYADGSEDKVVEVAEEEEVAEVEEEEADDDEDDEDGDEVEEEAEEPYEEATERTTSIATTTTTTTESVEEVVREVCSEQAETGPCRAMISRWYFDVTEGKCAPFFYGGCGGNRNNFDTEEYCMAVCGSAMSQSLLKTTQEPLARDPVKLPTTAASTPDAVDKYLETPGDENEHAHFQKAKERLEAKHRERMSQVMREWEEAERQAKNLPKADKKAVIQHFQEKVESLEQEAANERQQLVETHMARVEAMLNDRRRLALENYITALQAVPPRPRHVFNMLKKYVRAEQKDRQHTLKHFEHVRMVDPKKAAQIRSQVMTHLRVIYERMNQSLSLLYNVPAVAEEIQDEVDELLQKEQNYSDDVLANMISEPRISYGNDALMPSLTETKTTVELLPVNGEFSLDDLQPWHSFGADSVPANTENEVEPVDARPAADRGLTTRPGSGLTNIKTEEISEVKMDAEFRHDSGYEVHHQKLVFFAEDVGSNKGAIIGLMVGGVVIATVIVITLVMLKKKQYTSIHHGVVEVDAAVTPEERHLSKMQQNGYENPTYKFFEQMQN

SMILES | pKi
CN(C)c1ccc(-c2cn3ccccc3n2)cc1 | < 5.70
CNc1ccc(-c2cn3ccccc3n2)cc1 | < 6.00
CN(C)c1ccc(-c2nc3ccccn3c2I)cc1 | < 5.70

Stronger by pKi, values ahead:

pKi | SMILES
6.20 | Cc1ccc2nc(-c3ccc(Br)cc3)cn2c1
7.99 | CN(C)c1ccc(-c2cn3cc(Br)ccc3n2)cc1
